High-throughput results: PubChem BioAssay, Broad Institute
E-sel inducer: induces E-selectin expression in human endothelial cells | P16581 | HUVEC E-selectin immunofluorescence imaging; normalized: neutral wells 0, TNF-alpha wells 100 | activation, % at 7.58 µM | 260,000 compounds, 0.37% hits | AID 686992;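 active means mean E-selectin-positive cell signal at least 10% of the positive control, reached in at least 60% of replicates, without over 20% cell loss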
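Test system – human umbilical vein endothelial cells (HUVEC), E-selectin induction · Input – 3,000 HUVEC seeded per well · Buffer or medium – EGM-2, gelatin · Compound dosing – single-point compound dose · Detection – immunofluorescence imaging · Measure – percent E-selectin-positive cells · Controls – TNF-alpha high, DMSO low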
DENV2 CPE rescue: inhibitors of DENV2 cytopathic effect | DENV2-infected cells, cytopathic effect rescue, plate reader | CPE inhibition, % at 9.99 µM | 350,000 compounds, 1.7% hits; in the data active means CPE inhibition above about 20%, passing the limit was not always enough; tested in BHK-21 cells;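 further: 0% = median of neutral control wells and 100% = median of positive control wells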
FGF22 binding: binders of recombinant human FGF22 by thermal shift | Q9HCT0 | SYPRO orange fluorescence; percent of sucrose octasulfate shift, DMSO zero | activity (Tm shift, normalised), % at 9.99 µM | 340,000 compounds, 1.5% hits | AID 651658;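 active means mean Tm shift, scaled 0 neutral to 100 positive control, at about 1.3% or above, every replicate too, limit read from the data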
Target sequence (Q9HCT0 whole entry, looked up): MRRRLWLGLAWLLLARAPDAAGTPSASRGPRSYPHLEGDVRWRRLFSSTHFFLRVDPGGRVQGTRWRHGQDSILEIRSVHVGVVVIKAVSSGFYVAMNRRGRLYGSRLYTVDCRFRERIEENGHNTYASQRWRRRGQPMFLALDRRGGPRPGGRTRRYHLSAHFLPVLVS
PglD DTNB: blocks C. jejuni PglD acetyltransferase activity. purified PglD enzyme, DTNB colorimetric CoA detection. inhibition, % at 12.5 µM. 360,000 compounds, 0.098% hits; in the data active means inhibition above about 16%, passing the limit was not always enough
Statin myotox sup: protects C2C12 myotubes from simvastatin toxicity; ATP luminescence, 48 h; scaled: DMSO 0, geranylgeraniol control 100; rescue of ATP level, % at 7.49 µM; 330,000 compounds, 0.78% hits;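 active means mean ATP rescue above about 67%, or every replicate alone reaching that limit, limit read from the data, passing the limit was not always enough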;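 further: myotubes were challenged with 10 µM simvastatin during compound exposure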
XiGFP reactiv: reactivates the inactive X chromosome in mouse fibroblasts. XiGFP mouse fibroblasts, % GFP-positive cells imaging, 3 d; cells co-treated with 5-aza-dC sensitizer; scaled so ellipticine positive control = 100%. activation, % at 7.58 µM. AID 743238. 360,000 compounds, 0.055% hits;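 active means mean normalized replicate activation at least 10% and every replicate at or above 10%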;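 further: 0% = median of on-plate neutral control wells and 100% = ellipticine 6 µM median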
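System: XiGFP fibroblasts, SV40-immortalized. Medium: DMEM plus 5-aza-dC sensitizer. Doses: single point. Timing: 3 d treatment, 15 min room-temperature fixation. Control set: ellipticine 6 µM.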
An asterisk follows results filed as active; ? = inconclusive; . = no result shown. Sampled rows, rich in hits. Any-hit rate of the full collection: about 3.3%.

SMILES | E-sel inducer | DENV2 CPE rescue | FGF22 binding | PglD DTNB | Statin myotox sup | XiGFP reactiv
CC=Cc1ccc2n(c1=O)C[C@@H]1[C@@H](CO)[C@H](C(=O)N[C@H](C)c3ccccc3)[C@H]2N1Cc1ccncc1 (mixture of isomers) | 0 | 0 | 0 | 1 | -3 | 0
CCCCNc1nc2c(-c3ccccc3)nnn2c2ccccc12 | . | -3 | 0 | . | . | ?
CN(CC(=O)Nc1ccc(Cl)c(Cl)c1)CC(=O)Nc1ccc2c(c1)OCO2 | 23 | -1 | 0 | -1 | 4 | 120*
Cc1noc(C)c1NC(=O)N(C)C[C@@H]1OCCCC[C@@H](C)Oc2ccc(NS(C)(=O)=O)cc2C(=O)N([C@H](C)CO)C[C@@H]1C | 0 | -6 | 0 | -2 | . | 0
Cc1noc(C)c1NC(=O)Nc1ccc2c(c1)C(=O)N([C@@H](C)CO)C[C@@H](C)[C@@H](CN(C)C(=O)Nc1ccc(C(F)(F)F)cc1)O2 | 0 | 32* | 0 | -1 | -30 | 0
COc1ccc(CN(C)C[C@@H]2Oc3ccc(NC(=O)NC(C)C)cc3CC(=O)N([C@@H](C)CO)C[C@H]2C)cc1 | -4 | -6 | 0 | -6 | 7 | 0
Cc1ccccc1-c1cnc2c(c1)C(=O)N([C@H](C)CO)C[C@@H](C)[C@H](CN(C)C(=O)CN(C)C)O2 | 0 | 8 | 0 | -1 | 15 | -1
COc1ccc(S(=O)(=O)Nc2ccc3c(c2)C(=O)N([C@@H](C)CO)C[C@H](C)[C@@H](CN(C)C(=O)Nc2cccc4ccccc24)O3)cc1 | 80* | 3 | 0 | -5 | 32 | 0
C[C@H]1CCCCO[C@H](CN(C)C(=O)NC2CCCCC2)[C@@H](C)CN([C@@H](C)CO)C(=O)c2cc(NC(=O)Nc3ccccc3)ccc2O1 | 0 | 27* | 0 | -2 | . | 0
CCCNC(=O)N(C)C[C@@H]1Oc2cc(C3=CCCC3)ccc2S(=O)(=O)N([C@H](C)CO)C[C@H]1C | 0 | 11 | 0 | 2 | 13 | 0
CCC(=O)N1CC(=O)N2[C@H](CO)[C@@H](c3ccc(-c4ccncc4)cc3)[C@H]2C1 | 1 | -11 | . | . | . | 0
Cc1cc(C)nc(Sc2nc(Cl)nc(N(c3ccccc3)c3ccccc3)n2)n1 | . | . | . | 6 | 102* | .
CCCNC(=O)C[C@@H]1CC[C@@H]2[C@H](COC[C@@H](O)CN2C(=O)Nc2ccccc2OC)O1 | 0 | 6 | 0 | 0 | -5 | 0
C[C@H]1CN([C@@H](C)CO)C(=O)Cc2cc(NS(=O)(=O)c3ccccc3)ccc2O[C@H]1CN(C)Cc1ccccc1 | 0 | -5 | 0 | -2 | 38 | -1
COc1cccc(CNC(=O)C2(C)CCCN2C(=O)C(C)C)c1 (stereo not given) | 0 | -6 | 0 | -4 | 1 | 0
O=C(O)[C@H]1Cc2ccccc2CN1S(=O)(=O)c1ccc(F)cc1 | 1 | 4 | 0 | 3 | -6 | 0
Cc1ccnc2nc(C(=O)OCC(=O)c3ccccc3)nn12 | 0 | -1 | 0 | -4 | 112* | 0
CC(C)NC(=O)N1[C@@H](CO)[C@@H](c2ccccc2)C12CN(Cc1ccccc1)C2 | 0 | 28* | 0 | . | . | 0
COC(=O)c1ccc(CNCC(=O)Nc2ccc(C(=O)OC)cc2)cc1 | . | . | 43* | . | . | 0
C[C@@H](NC(=O)[C@H]1[C@H](CO)[C@H]2Cn3c(cccc3=O)[C@H]2N1CC1CCCCC1)c1ccccc1 | -1 | 24* | . | . | . | 0
O=C(CCS(=O)(=O)c1ccccc1)Nc1ccc(S(=O)(=O)Nc2nccs2)cc1 | 0 | -2 | 43* | . | . | 0
C=CCn1c(SCC(=O)Nc2cc(C)on2)nnc1C1COc2ccccc2O1 (stereo not given) | 0 | -2 | 0 | . | . | 0
OC(COc1ccc2c(c1)OCO2)CN1CCCCC1 (stereo not given) | . | 3 | 44* | . | . | 0
Nc1[nH]c(C(=O)c2ccc(Br)cc2)c(-c2ccc(F)cc2)c1C(=O)NCCc1c[nH]c2ccccc12 | 1 | 26* | 0 | . | . | 1
